# Measured values published in ChEMBL document CHEMBL3611973, “Synthesis and biological evaluation of a novel betulinic acid derivative as an inducer of apoptosis in human colon carcinoma cells (HT-29)” (Eur J Med Chem, 2015).
# Calls of active or inactive are those of the source. The calls are words filed in the database; no cut-off is given here.
# Key:
# HT-29 [1] = test: Cytotoxic activity against human HT-29 cells assessed as cell growth inhibition after 48 hrs by MTT assay; type: functional, cell-based; details: HT-29, 48 h
# Outline: (§1)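 Log-phase cells (1.25-2.5×10^4/100 µl; RPMI 1640, HepG2 in high-glucose DMEM, 10% FBS) given compound in DMSO (final <0.1%), 0-50 µM, 48 h, 37 °C, 5% CO2. MTT 4 h, DMSO solubilization, OD 540 nm minus background; viability relative to untreated; IC50 by graphical extrapolation, ≥3 experiments in duplicate.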
# HepG2 = test: Cytotoxic activity against human HepG2 cells assessed as cell growth inhibition after 48 hrs by MTT assay; type: functional, cell-based; details: HepG2, 48 h; outline: as §1
# PBMC = test: Cytotoxic activity against human PBMC cells assessed as cell growth inhibition after 48 hrs by MTT assay; type: cell-based; outline: as §1
# MCF7 = test: Cytotoxic activity against human MCF7 cells assessed as cell growth inhibition after 48 hrs by MTT assay; type: functional, cell-based; details: MCF7, 48 h; outline: as §1
# Jurkat = test: Cytotoxic activity against human Jurkat cells assessed as cell growth inhibition after 48 hrs by MTT assay; type: functional, cell-based; outline: as §1
# U-937 = test: Cytotoxic activity against human U937 cells assessed as cell growth inhibition after 48 hrs by MTT assay; type: functional, cell-based; details: U-937, 48 h; outline: as §1
# HT-29 [2] = test: Cytotoxicity against human HT-29 cells assessed as cell viability after 48 hrs by MTT assay in presence of NAC; type: functional, cell-based; details: HT-29, 48 h
# Outline: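 HT-29 cells pre-incubated with 2.5 mM N-acetyl cysteine for 3 h, then exposed to compound and assayed for viability by MTT.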
# HT-29 [3] = test: Induction of apoptosis in human HT-29 cells assessed as late apoptotic cells using annexin V-FITC/propidium iodide staining at IC50 after 24 hrs by flow cytometry (reference value: 0.0%); type: functional
# HT-29 [4] = test: Induction of apoptosis in human HT-29 cells assessed as early apoptotic cells using annexin V-FITC/propidium iodide staining at IC50 after 48 hrs by flow cytometry (reference value: 0.1%); type: functional
# HT-29 [5] = test: Induction of apoptosis in human HT-29 cells assessed as reduction in Bcl2/Bax ratio at IC50 after 12 to 48 hrs by Western blotting; type: functional, cell-based
# HT-29 [6] = test: Induction of apoptosis in human HT-29 cells assessed as chromatin condensation using Hoechst 33258 dye at IC50 after 48 hrs by confocal microscopic analysis; type: functional, cell-based
# Outline: (§2)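 HT-29 (2.5×10^5 cells/ml) treated 48 h at 37 °C, 5% CO2, washed, fixed in 4% paraformaldehyde (4 °C, 30 min), stained with Hoechst 33258 (5 µg/ml final, 37 °C, 30 min, dark), mounted in 50% glycerol on poly-L-lysine slides; confocal imaging at 100×.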
# HT-29 [7] = test: Induction of apoptosis in human HT-29 cells assessed as early apoptotic cells using annexin V-FITC/propidium iodide staining at IC50 after 12 hrs by flow cytometry (reference value: 0.1%); type: functional
# HT-29 [8] = test: Induction of apoptosis in human HT-29 cells assessed as cleavage of PARP at IC50 after 24 to 48 hrs by Western blotting; type: functional, cell-based
# HT-29 [9] = test: Induction of apoptosis in human HT-29 cells assessed as late apoptotic cells using annexin V-FITC/propidium iodide staining at IC50 by flow cytometry; type: functional, cell-based; details: TDE = time-dependent effect
# HT-29 [10] = test: Induction of apoptosis in human HT-29 cells assessed as loss of mitochondrial membrane potential using JC-1 dye at IC50 after 12 hrs by flow cytometry (reference value: 1.75%); type: functional
# HT-29 [11] = test: Induction of apoptosis in human HT-29 cells assessed as ROS generation measured up to 15 mins by FACS analysis; type: functional, cell-based
# Outline: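 HT-29 (2.5×10^5/ml) exposed 0-2 h, washed, loaded with CM-H2DCFDA (5 μM in PBS) 30 min at 37 °C in the dark. DCF read by flow cytometry (ex 488/em 530 nm) on FSC/SSC-gated viable cells; mean fluorescence intensity, three independent experiments.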
# HT-29 [12] = test: Induction of apoptosis in human HT-29 cells assessed as fragmentation using Hoechst 33258 dye at IC50 after 48 hrs by confocal microscopic analysis; type: functional, cell-based; outline: as §2
# HT-29 [13] = test: Induction of apoptosis in human HT-29 cells assessed as late apoptotic cells using annexin V-FITC/propidium iodide staining at IC50 after 12 hrs by flow cytometry (reference value: 0.0%); type: functional
# HT-29 [14] = test: Induction of apoptosis in human HT-29 cells assessed as loss of mitochondrial membrane potential using JC-1 dye at IC50 after 24 hrs by flow cytometry (reference value: 1.75%); type: functional
# HT-29 [15] = test: Induction of apoptosis in human HT-29 cells assessed as membrane blebbing using Hoechst 33258 dye at IC50 after 48 hrs by confocal microscopic analysis; type: functional, cell-based; outline: as §2
# HT-29 [16] = test: Induction of apoptosis in human HT-29 cells assessed as early apoptotic cells using annexin V-FITC/propidium iodide staining at IC50 by flow cytometry; type: functional, cell-based; details: TDE = time-dependent effect
# Calf thymus DNA [17] = test: Binding affinity to calf thymus DNA assessed as conformational change at 50 uM after 2 hrs by circular dichroism analysis; type: nucleic-acid assay; details: Bos taurus
# Outline: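 CT-DNA (500 μg/mL) incubated alone or with 50 μM compound for 2 h at 37 °C in 50 mM Tris-HCl/NaCl buffer; CD spectra recorded for conformation, with the positive band at 275 nm and the negative band at 245 nm (B-form) monitored.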
# HT-29 [18] = test: Induction of apoptosis in human HT-29 cells assessed as late apoptotic cells using annexin V-FITC/propidium iodide staining at IC50 after 48 hrs by flow cytometry (reference value: 0.0%); type: functional
# HT-29 [19] = test: Induction of apoptosis in human HT-29 cells assessed as increase in caspase-9 activity at IC50 after 48 hrs by colorimetric assay; type: functional, cell-based
# Calf thymus DNA [20] = test: Binding affinity to calf thymus DNA up to 2 hrs by absorption spectroscopy analysis; type: nucleic-acid assay; details: Bos taurus
# Outline: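 Compound stock in 60% ethanol/50 mM Tris-HCl/NaCl (pH 7.5), diluted in buffer, actual concentration set by molar extinction coefficient. CT-DNA held at 50 μg/ml (legend: 100 μg/mL) with varied compound, 37 °C, 2 h; UV-vis scanned 200-400 nm. θ from 260 nm absorbance; Kb as the reciprocal of ligand concentration at half-saturation of the isotherm.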
# HT-29 [21] = test: Induction of apoptosis in human HT-29 cells assessed as loss of mitochondrial membrane potential using JC-1 dye at IC50 after 48 hrs by flow cytometry (reference value: 1.75%); type: functional
# HT-29 [22] = test: Induction of apoptosis in human HT-29 cells assessed as increase in caspase-3 activity at IC50 after 48 hrs by colorimetric assay; type: functional, cell-based
# HT-29 [23] = test: Induction of apoptosis in human HT-29 cells assessed as apoptotic bodies using Hoechst 33258 dye at IC50 after 48 hrs by confocal microscopic analysis; type: functional, cell-based; outline: as §2
# HT-29 [24] = test: Induction of apoptosis in human HT-29 cells assessed as early apoptotic cells using annexin V-FITC/propidium iodide staining at IC50 after 24 hrs by flow cytometry (reference value: 0.1%); type: functional
# HT-29 [25] = test: Induction of apoptosis in human HT-29 cells assessed as increase in caspase-8 activity at IC50 after 48 hrs by colorimetric assay; type: functional, cell-based
compound,measurement,setting,value
C=C(C)[C@@H]1CC[C@]2(C(=O)O)CC[C@]3(C)[C@H](CC[C@@H]4[C@@]5(C)CC[C@H](OC(=O)Cn6cc(-c7ccccc7)nn6)C(C)(C)[C@@H]5CC[C@]43C)[C@@H]12,IC50,HT-29 [1],> 50 µM
same,IC50,HepG2,> 50 µM
same,IC50,PBMC,> 50 µM
same,IC50,MCF7,> 50 µM
same,IC50,Jurkat,> 50 µM
same,IC50,U-937,> 50 µM
C=C(C)[C@@H]1CC[C@]2(C(=O)O)CC[C@]3(C)[C@H](CC[C@@H]4[C@@]5(C)CC[C@H](OC(=O)Cn6cc(CO)nn6)C(C)(C)[C@@H]5CC[C@]43C)[C@@H]12,IC50,HT-29 [2],30.4 µM
same,Activity,HT-29 [3],3.2%
same,Activity,HT-29 [4],25.2%
same,Activity,HT-29 [5],Active
same,Activity,HT-29 [6],Active
same,IC50,HT-29 [1],14.9 µM
same,Activity,HT-29 [7],14.1%
same,IC50,HepG2,> 50 µM
same,Activity,HT-29 [8],Active
same,Activity,HT-29 [9],tde
same,Activity,HT-29 [10],16.5%
same,IC50,PBMC,> 50 µM
same,Activity,HT-29 [11],Active
same,Activity,HT-29 [12],Active
same,IC50,MCF7,> 50 µM
same,Activity,HT-29 [13],2%
same,Activity,HT-29 [14],30.5%
same,Activity,HT-29 [15],Active
same,IC50,Jurkat,41.4 µM
same,Activity,HT-29 [16],tde
same,Activity,Calf thymus DNA [17],inactive
same,Activity,HT-29 [18],4.6%
same,Activity,HT-29 [19],Active
same,IC50,U-937,> 50 µM
same,K,Calf thymus DNA [20],8.38 ×10⁴ /M
same,Activity,HT-29 [21],51.4%
same,Activity,HT-29 [22],Active
same,Activity,HT-29 [23],Active
same,Activity,HT-29 [24],17.1%
same,Activity,HT-29 [25],inactive
C=C(C)[C@@H]1CC[C@]2(C(=O)O)CC[C@]3(C)[C@H](CC[C@@H]4[C@@]5(C)CC[C@H](OC(=O)Cn6cc(-c7ccc(C(=O)OC)cc7)nn6)C(C)(C)[C@@H]5CC[C@]43C)[C@@H]12,IC50,HT-29 [1],> 50 µM
same,IC50,HepG2,> 50 µM
same,IC50,MCF7,> 50 µM
same,IC50,Jurkat,> 50 µM
same,IC50,U-937,> 50 µM
C=C(C)[C@@H]1CC[C@]2(C(=O)O)CC[C@]3(C)[C@H](CC[C@@H]4[C@@]5(C)CC[C@H](OC(=O)Cn6cc(-c7ccc8[nH]ccc8c7)nn6)C(C)(C)[C@@H]5CC[C@]43C)[C@@H]12,IC50,HT-29 [1],> 50 µM
same,IC50,HepG2,> 50 µM
same,IC50,MCF7,> 50 µM
same,IC50,Jurkat,> 50 µM
same,IC50,U-937,> 50 µM
C=C(C)[C@@H]1CC[C@]2(C(=O)O)CC[C@]3(C)[C@H](CC[C@@H]4[C@@]5(C)CC[C@H](OC(=O)Cn6cc(-c7ccc(C(=O)OCC)cc7)nn6)C(C)(C)[C@@H]5CC[C@]43C)[C@@H]12,IC50,HT-29 [1],> 50 µM
same,IC50,HepG2,> 50 µM
same,IC50,MCF7,> 50 µM
same,IC50,Jurkat,> 50 µM
same,IC50,U-937,40.1 µM
C=C(C)[C@@H]1CC[C@]2(C(=O)O)CC[C@]3(C)[C@H](CC[C@@H]4[C@@]5(C)CC[C@H](OC(=O)Cn6cc(-c7c[nH]c(=O)[nH]c7=O)nn6)C(C)(C)[C@@H]5CC[C@]43C)[C@@H]12,IC50,HT-29 [1],> 50 µM
same,IC50,HepG2,> 50 µM
same,IC50,MCF7,> 50 µM
same,IC50,Jurkat,> 50 µM
same,IC50,U-937,> 50 µM
